Laboratory results as given in article PMC7610535 (Nature chemical biology, 2020).

Columns and labels:
[1] = molecular target: T1, AURORA-A (Homo sapiens, UniProt O14965); assay: Immunoblot of AURORA-A in compound-treated MV4-11 cells; assay type: cell-based; conditions: 6 hours
T1 sequence (O14965 1-403): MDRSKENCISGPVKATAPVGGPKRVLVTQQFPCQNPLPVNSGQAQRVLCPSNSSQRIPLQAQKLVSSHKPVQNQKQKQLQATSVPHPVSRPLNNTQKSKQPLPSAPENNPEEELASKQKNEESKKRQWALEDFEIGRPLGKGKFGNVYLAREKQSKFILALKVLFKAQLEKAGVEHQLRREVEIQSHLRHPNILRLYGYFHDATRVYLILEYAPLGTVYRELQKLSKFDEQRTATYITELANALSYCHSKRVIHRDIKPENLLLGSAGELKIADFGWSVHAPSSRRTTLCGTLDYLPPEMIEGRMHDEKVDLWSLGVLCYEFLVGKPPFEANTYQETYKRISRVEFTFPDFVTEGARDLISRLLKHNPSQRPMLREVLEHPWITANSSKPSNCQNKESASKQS

[2] = molecular target: T1, AURORA-A; assay: Immunoblot of AURORA-A in U2OS, HLE and IMR5 cells; assay type: cell-based; conditions: HLE and IMR5 cell lines
Procedure, shortened: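 U2OS and HLE cells were exposed to a range of concentrations for 6 h. IMR5 cells were exposed for 6 h, or at 1 µM alongside siRNA knockdown of AURORA-A/B. Lysis was in RIPA buffer for 20 min at 4 °C, and protein was quantified by BCA. Samples were separated by Bis-Tris PAGE, blotted onto PVDF, blocked in 5% milk/TBS-T and probed overnight at 4 °C.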

COc1cc(Nc2ncc3c(n2)-c2ccc(Cl)cc2C(c2c(F)cccc2OC)=NC3)ccc1C(=O)NCCOCCOCCNC(=O)COc1cccc2c1C(=O)N(C1CCC(=O)NC1=O)C2=O (stereo not drawn) [JB170]
reduction of AURORA-A levels (in words) ([1]; 10 nM): reduced AURORA-A levels modestly
reduction of AURORA-A levels (in words) ([1]; 100 nM and 1 µM): substantial degradation
degrader activity on co-incubation with alisertib or thalidomide [1]: abolished its degrader activity
depletion of AURORA-A under proteasomal inhibition by MG132 ([1]; MG132 10 µM): completely blocked
depletion of AURORA-A under inhibition of cullin neddylation by MLN4924 ([1]; MLN4924 3 µM): completely blocked
AURORA-A depletion (in words) [2]: rapid AURORA-A depletion in all cases
